Source: ChEMBL document CHEMBL3272319, “Alkyl streptozotocin analogues with improved biological activities” (J Med Chem, 1976)

What was measured:
[1] = Antitumor activity against mouse S180A allografted in ICR mouse assessed as tumor growth at 50 mg/kg, ip qd for 5 days measured on day 7 relative to control; type: functional; conditions: route intraperitoneal
Method in brief: (§1)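 Ascites Sarcoma 180 (1 × 10^7 cells) implanted into ICR mice, six animals per group. Five daily ip injections in saline (days 1–5). Sacrificed day 7. T/C % computed from total packed cell volume (ascites volume × PCV) vs controls. Grades: 100-66 = -, 65-41 = +, 40-11 = ++, 10-0 = +++.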

[2] = test system: Mus musculus; experiment: Toxicity in ICR mouse allografted with mouse S180A assessed as mortality at 50 mg/kg, ip qd for 5 days; type: organism-based; set-up: dose 50 mg/kg, route intraperitoneal; conditions: in vivo, 120 h
Method in brief: (§2)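 Ascites Sarcoma 180 (1 × 10^7 cells) implanted into ICR mice, six per group; compound in saline ip once daily days 1-5; sacrifice on day 7; total packed cell volume (ascites volume × PCV) compared with controls as T/C %; mortality recorded.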

[3] = test system: L1210; experiment: Antitumor activity against mouse L1210 cells allografted in BDF1 mouse assessed as increase in host lifespan at 125 mg/kg, ip qd for 5 days relative to control; type: functional; conditions: 120 h, route intraperitoneal
Method in brief: (§3)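 L1210 (1 × 10^5 cells) implanted into BDF1 mice, six per group; compound in saline ip once daily days 1-5; effect read as % increase in life span, ILS = [(treated life span/control life span) − 1] × 100.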

[4] = test system: Mus musculus; experiment: Toxicity in BDF1 mouse allografted with mouse L1210 cells assessed as mortality at 125 mg/kg, ip qd for 5 days; type: organism-based; set-up: dose 125 mg/kg, route intraperitoneal; conditions: in vivo, 120 h; method in brief: as §3
[5] = test system: Bacillus subtilis; experiment: Antibacterial activity against Bacillus subtilis ATCC 6633 assessed as growth inhibition after 18 hrs by broth dilution method; type: functional; conditions: ATCC 6633, 18 h
Method in brief: (§4)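 Twofold serial dilutions in heart infusion broth. Inoculum was a 24-h heart infusion broth culture diluted 100-fold in physiological saline. Tubes incubated 30 °C for 18 h; the table footnote gives 32 °C for 24 h. MIC in µg/ml is the lowest level giving complete growth inhibition.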

[6] = test system: Escherichia coli; experiment: Antibacterial activity against Escherichia coli NIHJ JC-2 assessed as growth inhibition after 18 hrs by broth dilution method; type: functional; conditions: NIHJ JC-2, 18 h; method in brief: as §4
[7] = test system: Klebsiella pneumoniae; experiment: Antibacterial activity against Klebsiella pneumoniae ATCC 10031 assessed as growth inhibition after 18 hrs by broth dilution method; type: functional; conditions: ATCC 10031, 18 h; method in brief: as §4
[8] = test system: Proteus vulgaris; experiment: Antibacterial activity against Proteus vulgaris AHU 1469 assessed as growth inhibition after 18 hrs by broth dilution method; type: functional; conditions: AHU 1469, 18 h; method in brief: as §4
[9] = test system: Pseudomonas fluorescens; experiment: Antibacterial activity against Pseudomonas fluorescens NIHJ B-254 assessed as growth inhibition after 18 hrs by broth dilution method; type: functional; conditions: NIHJ B-254, 18 h; method in brief: as §4
[10] = test system: Salmonella typhi; experiment: Antibacterial activity against Salmonella typhi IFM 3020 assessed as growth inhibition after 18 hrs by broth dilution method; type: functional, Salmonella enterica subsp. enterica serovar Typhi; conditions: Salmonella enterica, IFM 3020, 18 h
Method in brief: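 Twofold serial dilutions in heart infusion broth; inoculum from 24 h heart infusion broth culture diluted 100-fold in physiological saline; tubes incubated 30 °C for 18 h; MIC (µg/ml) = lowest level giving complete growth inhibition.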

[11] = test system: Micrococcus luteus; experiment: Antibacterial activity against Sarcina lutea ATCC 9341 assessed as growth inhibition after 18 hrs by broth dilution method; type: functional; conditions: ATCC 9341, 18 h; method in brief: as §4
[12] = test system: Shigella sonnei; experiment: Antibacterial activity against Shigella sonnei assessed as growth inhibition after 18 hrs by broth dilution method; type: functional; method in brief: as §4
[13] = test system: Staphylococcus aureus; experiment: Antibacterial activity against Staphylococcus aureus FDA 209P JC-1 assessed as growth inhibition after 18 hrs by broth dilution method; type: functional; conditions: FDA 209P JC-1, 18 h; method in brief: as §4
[14] = test system: Enterococcus faecalis; experiment: Antibacterial activity against Streptococcus faecalis ATCC 10541 assessed as growth inhibition after 18 hrs by broth dilution method; type: functional; conditions: ATCC 10541, 18 h; method in brief: as §4
[15] = (§5) Acute toxicity in ip dosed JCL-ICR mouse assessed as animal death; type: organism-based; conditions: JCL-ICR, in vivo
Method in brief: (§6)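 Groups of ten female JCL-ICR mice given single ip dose in physiological saline; deaths followed over 7 days; LD50 (and LD10) derived by Litchfield–Wilcoxon method.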

[16] = test system: Mus musculus; experiment: as §5; type: organism-based; conditions: in vivo; method in brief: as §6
[17] = test system: Mus musculus; experiment: Ratio of compound LD10 to streptozotocin LD10 for JCL-ICR mouse; type: ADME, organism-based; conditions: in vivo
[18] = Ratio of compound LD50 to streptozotocin LD50 for JCL-ICR mouse; type: ADME, organism-based; conditions: in vivo
[19] = test system: Rattus norvegicus; experiment: Diabetogenic activity in iv dosed Wistar rat assessed as increase in blood sugar level administered as single dose by glucose oxidase method; type: ADME, organism-based; conditions: in vivo
Method in brief: (§7)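 Male Wistar rats, about 200 g, five per group, fasted 16 h. Single iv dose into the femoral vein in physiological saline, equimolar across compounds. Caudal-vein blood sampled at set times over 24 h. Sugar measured by glucose oxidase.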

[20] = Antitumor activity against mouse S180A allografted in ICR mouse assessed as tumor growth at 25 mg/kg, ip qd for 5 days measured on day 7 relative to control; type: functional; conditions: route intraperitoneal; method in brief: as §1
[21] = test system: Mus musculus; experiment: Toxicity in ICR mouse allografted with mouse S180A assessed as mortality at 25 mg/kg, ip qd for 5 days; type: organism-based; set-up: dose 25 mg/kg, route intraperitoneal; conditions: in vivo, 120 h; method in brief: as §2
[22] = test system: Ehrlich; experiment: Antitumor activity against mouse EAC allografted in ICR mouse assessed as tumor growth at 150 mg/kg, ip qd for 5 days measured on day 7 relative to control; type: functional; conditions: route intraperitoneal
Method in brief: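 Ehrlich ascites carcinoma (1 × 10^7 cells) implanted into ICR mice, six per group. Drug in saline ip, qd days 1–5. Mice killed day 7. Total packed cell volume = ascites volume × % packed cell volume; T/C % = TPCV treated/control × 100. Activity graded from T/C.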

[23] = test system: Mus musculus; experiment: Toxicity in ICR mouse allografted with mouse EAC assessed as mortality at 150 mg/kg, ip qd for 5 days; type: organism-based; set-up: dose 150 mg/kg, route intraperitoneal; conditions: in vivo, 120 h
Method in brief: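 Ehrlich ascites carcinoma (1 × 10^7 cells) implanted into ICR mice, six per group; compound ip daily for 5 days; mice sacrificed day 7; tumour burden as total packed cell volume (ascites volume × PCV), T/C % vs controls; mortality recorded.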

[24] = test system: L1210; experiment: Antitumor activity against mouse L1210 cells allografted in BDF1 mouse assessed as increase in host lifespan at 50 mg/kg, ip qd for 5 days relative to control; type: functional; conditions: 120 h, route intraperitoneal; method in brief: as §3
[25] = test system: Mus musculus; experiment: Toxicity in BDF1 mouse allografted with mouse L1210 cells assessed as mortality at 50 mg/kg, ip qd for 5 days; type: organism-based; set-up: dose 50 mg/kg, route intraperitoneal; conditions: in vivo, 120 h; method in brief: as §3
[26] = test system: Rattus norvegicus; experiment: Diabetogenic activity in Wistar rat assessed as increase in blood sugar level at 68 mg/kg, iv administered as single dose by glucose oxidase method; type: ADME, organism-based; set-up: dose 68 mg/kg, route intravenous; conditions: in vivo; method in brief: as §7
[27] = test system: Rattus norvegicus; experiment: Diabetogenic activity in Wistar rat assessed as increase in blood sugar level at 30 to 120 mg/kg, ip qd for 1 month measured 24 hrs last drug dosage by glucose oxidase method; type: ADME, organism-based; set-up: dose 30-120 mg/kg, route intraperitoneal; conditions: in vivo
Method in brief: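 Male Wistar rats, about 150 g, five per group. Drug in physiological saline given ip qd on days 1–30. Blood drawn 24 h after the last dose. Sugar measured by glucose oxidase.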

[28] = Acute toxicity in iv dosed mouse; type: organism-based; conditions: in vivo
[29] = Acute toxicity in iv dosed dog; type: organism-based, Canis lupus familiaris; conditions: in vivo
[30] = Therapeutic index, ratio of LD10 for JCL-ICR mouse to ED90 for mouse S180A cells allografted in ICR mouse; conditions: read-out: TI
[31] = test system: Mus musculus; experiment: Toxicity in ip dosed BDF1 mouse allografted with mouse L1210 cells assessed as optimal dose required for mortality administered qd for 5 days; type: organism-based; conditions: in vivo, 120 h
[32] = Antitumor activity against mouse S180A cells allografted in ip dosed ICR mouse administered qd for 5 days; type: functional; conditions: 120 h; method in brief: as §1
[33] = test system: L1210; experiment: Antitumor activity against mouse L1210 cells allografted in ip dosed BDF1 mouse assessed as 30% increase in host lifespan administered for qd for 5 days; type: functional
[34] = Antitumor activity against mouse S180A allografted in ICR mouse assessed as tumor growth at 125 mg/kg, ip qd for 5 days measured on day 7 relative to control; type: functional; conditions: route intraperitoneal; method in brief: as §1
[35] = test system: Mus musculus; experiment: Toxicity in ICR mouse allografted with mouse S180A assessed as mortality at 125 mg/kg, ip qd for 5 days; type: organism-based; set-up: dose 125 mg/kg, route intraperitoneal; conditions: in vivo, 120 h; method in brief: as §2

SMILES: CCO[C@H]1O[C@H](CO)[C@@H](O)[C@H](O)[C@H]1NC(=O)N(C)N=O
- T/C [1]: 38%
- Activity [2]: Non-toxic
- ILS at 125 mg/kg [3]: 64%
- Activity [4]: Non-toxic
- MIC [5]: > 1000 µg/mL
- MIC [6]: > 1000 µg/mL
- MIC [7]: > 1000 µg/mL
- MIC [8]: > 1000 µg/mL
- MIC [9]: > 1000 µg/mL
- MIC [10]: > 1000 µg/mL
- MIC [11]: > 1000 µg/mL
- MIC [12]: > 1000 µg/mL
- MIC [13]: > 1000 µg/mL
- MIC [14]: > 1000 µg/mL
- LD50 [15]: 2050 mg/kg
- LD10 [16]: 2000 mg/kg
- Ratio [17]: 2
- selectivity ratio [18]: 2
- Activity [19]: Non-toxic

SMILES: CO[C@@H]1O[C@H](CO)[C@@H](O)[C@H](O)[C@H]1NC(=O)N(C)N=O
- T/C [20]: 22%
- Activity [21]: Non-toxic
- T/C [22]: 1%
- Activity [23]: Non-toxic
- ILS at 50 mg/kg [24]: 40%
- Activity [25]: Non-toxic
- Activity [26]: Non-toxic
- Activity [27]: Non-toxic
- MIC [5]: > 1000 µg/mL
- MIC [6]: > 1000 µg/mL
- MIC [7]: > 1000 µg/mL
- MIC [8]: > 1000 µg/mL
- MIC [9]: > 1000 µg/mL
- MIC [10]: > 1000 µg/mL
- MIC [11]: > 1000 µg/mL
- MIC [12]: > 1000 µg/mL
- MIC [13]: > 1000 µg/mL
- MIC [14]: > 1000 µg/mL
- LD50 [15]: 1700 mg/kg
- LD10 [16]: 800 mg/kg
- Ratio [17]: 2
- selectivity ratio [18]: 2
- LD50 [28]: 1620 mg/kg
- LD50 [29]: 400 mg/kg
- selectivity ratio [30]: 16
- Activity [31]: 400 mg/kg/day
- ED90 [32]: 50 mg/kg/day
- Activity [33]: 33 mg/kg/day

SMILES: CCCCN(N=O)C(=O)N[C@H]1[C@@H](OC)O[C@H](CO)[C@@H](O)[C@@H]1O
- T/C [34]: 75%
- Activity [35]: Non-toxic
- Activity [19]: Non-toxic
